Compound activity from PubChem.
Hits are enriched below; roughly 2.2% of the tested compounds scored in any of these assays.
COUP-TFII inh = inhibitors of human COUP-TFII (NR2F2) | actives 0.7% (n = 370,000) | P24468 | HEK293T NGFI-A luciferase reporter, luminescence | inhibition, % at 8.6 µM;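 active means inhibition above a per-plate cutoff, mean inhibition of test wells between control levels plus 3 SD, cut at about 38% in these data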;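 further: cells cotransfected with COUP-TFII expression vector driving the NGFI-A reporter; 0% = median of COUP-TF2 test wells and 100% = reporter-only cells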
Target sequence (P24468 whole entry, looked up): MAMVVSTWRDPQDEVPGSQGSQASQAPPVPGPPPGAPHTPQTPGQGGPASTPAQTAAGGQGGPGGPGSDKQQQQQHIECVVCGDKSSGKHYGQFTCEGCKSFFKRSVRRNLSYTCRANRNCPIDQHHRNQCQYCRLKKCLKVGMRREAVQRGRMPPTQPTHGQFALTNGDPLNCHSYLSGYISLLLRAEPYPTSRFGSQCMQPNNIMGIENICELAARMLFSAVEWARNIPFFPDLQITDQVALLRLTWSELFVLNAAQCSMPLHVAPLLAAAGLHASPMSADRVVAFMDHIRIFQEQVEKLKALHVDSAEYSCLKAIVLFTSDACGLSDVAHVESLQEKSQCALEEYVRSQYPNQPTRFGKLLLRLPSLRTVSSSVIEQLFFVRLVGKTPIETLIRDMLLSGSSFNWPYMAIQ
NR2E3 ag-1 = activates human NR2E3 receptor. Q9Y5X4. CHO-S Gal4-NCOR/VP16-NR2E3 two-hybrid, luciferase. inhibition of corepressor binding, % at 3.98 µM. actives 0.35% (n = 360,000);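 active means inhibition above the mean of all tested compounds plus 3 SD, cut at about 70% in these data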;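 further: 0% = DMSO with NR2E3 transfected cells and 100% = cells lacking NR2E3 construct; higher means lower luciferase signal from less NR2E3 corepressor binding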
NR2E3 ag-2 = NR2E3 (human) agonism. inhibition of corepressor binding, % at 4.78 µM. Q9Y5X4. AID 2300. GST-NR2E3/biotin-RetCOR TR-FRET, 1536-well. actives 0.12% (n = 320,000);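 active means percent inhibition above the cutoff of mean plus 3 SD of all tested compounds, set per screening campaign, cut at about 20% in these data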;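 further: 0% = DMSO wells and 100% = biotin wells as full block of FRET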
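Material – GST-tagged NR2E3 plus biotinylated RetCOR corepressor · Quantity – NR2E3 fusion 1.35 nM · Times – 5 h incubation at 4 °C · Medium – pH 7.5 Tris-based buffer · Technique – TR-FRET, Eu(K)-anti-GST donor, streptavidin-D2 acceptor, ex 340, em 617/671 nm · Benchmarks – high control biotin, low control 0.6% DMSO · Format – 1536-well plates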
GalR3 antag = blocks the human galanin receptor 3; actives 0.44% (n = 360,000); inhibition, % at 3 µM; HEK293 GalR3-CNG cAMP membrane potential fluorescence; galR3 body fused to GalR1 C-terminus; O60755;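 active means inhibition above the screen-wide average plus 3 SD, cut at about 13% in these data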;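 further: forskolin and galanin both at EC90 stimulate the cells; cAMP rise reported by CNG channel membrane potential dye signal; 0% = forskolin plus galanin with DMSO and 100% = forskolin alone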
SMARCA2 act = SMARCA2 function activation, primary screen; MG213 cells, MMTV-luciferase reporter, dexamethasone, overnight; activation, % at 9.1 µM; actives 1% (n = 370,000); AID 652017; in the data active means activation above about 7.8%;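 further: 0% = vehicle wells and 100% = reference activator wells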
SMARCA2 conf = confirmation of SMARCA2 (BRM) function activators; actives 30% (n = 3,500); activation, % at 9.1 µM; shares compounds with SMARCA2 act; MG213 cells, MMTV-luciferase with dexamethasone, luminescence, overnight; MG213 cells expressing E1A, Rb sequestered; DMSO wells 0%, reference activator 100%; AID 652260;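 active means activation above its plate's cutoff, the mean activation of tested wells plus 3 SD, cut at about 7.9% in these data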
VP16 Luc act = GAL4-VP16 reporter activation counter-screen | shares compounds with SMARCA2 act | HEK293 GAL4-VP16 pG5luc reporter, luciferase luminescence; scaled: DMSO wells 0%, SAHA wells 100% | activation, % at 9.1 µM | actives 41% (n = 3,500);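 active means activation above the solvent-only control well mean plus 3 SD, averaged across control plates, cut at about 5.2% in these data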
Numbers without * were called inactive; . = no result given.

SMILES	COUP-TFII inh	NR2E3 ag-1	NR2E3 ag-2	GalR3 antag	SMARCA2 act	SMARCA2 conf	VP16 Luc act
C=CCN1C(=O)C(=O)N(Cc2nc3ccccc3s2)C1=O	-39.5	-91.3	2.9	-8.2	8.7*	8.2*	8.3*
C=CCN1C(=O)[C@@H](CC(=O)N2CCOCC2)[C@]2(C(=O)OC)CCCCC=C12	1.6	.	.	.	-1.4	.	.
CCN(CC)C(=O)CC[C@@H]1CC[C@]2(CCCN(Cc3ccccn3)C2)O1	6.4	.	.	.	1.1	.	.
COC(=O)[C@@]12CCCCC=C1N(CCc1ccc(Cl)cc1)C(=O)[C@H]2CC(=O)NCc1cccc2ccccc12	2.0	.	.	.	-1.9	.	.
COc1ccc(-c2csc(NC(=O)c3ccccc3F)n2)cc1	8.8	-97.0	-1.1	-9.0	0.3	.	.
CC(Sc1nnc(NC2CCCCC2)s1)C(=O)Nc1ccc2c(c1)C(=O)c1ccccc1C2=O (stereo not drawn)	-13.8	-95.0	-0.8	-3.6	10.0*	2.6	12.0*
O=S1(=O)c2ccc(Br)cc2OC[C@@H](Cc2ccccc2)N1Cc1cn(Cc2ccc(C(F)(F)F)cc2)nn1	-6.0	.	.	.	0.8	.	.
c1ccc(Cn2ccc3ccc(-c4ccc5ccn(Cc6cccc(Oc7ccccc7)c6)c5c4)cc32)cc1	-9.9	.	.	.	-3.6	.	.
COC(=O)[C@H](CC(C)C)N1Cc2nnn(Cc3ccccc3)c2-c2cc(F)ccc2S1(=O)=O	-4.5	.	.	.	-3.6	.	.
CCOC(=O)CCCNC(=O)O[C@@H]1CC[C@@]23CCCN2C(=O)CCC[C@H]3C1	-6.0	.	.	.	.	.	.
CCN(CC)CCCNc1nc2ccccc2c2[nH]c3ccc(OC)cc3c12	-36.3	-38.4	.	-4.5	53.9*	-15.1	-0.6
CN(C)C(=O)c1cccc(-c2cnc3c(NC=O)cc(-c4ccccc4Cl)cn23)c1	-81.9	6.4	.	1.9	9.8*	19.5*	3.8
c1ccc(CSCc2cn3ccccc3n2)cc1	-22.4	-107.2	1.4	0.0	8.8*	6.8	7.5*
CC(=O)c1ccc(NC(=O)c2ccn[nH]2)cc1	-48.8	-90.9	-0.2	-5.1	8.2*	8.0*	8.0*
CCCNC(=O)Nc1ccc2c(c1)C(=O)N(C)[C@H]1CC[C@@H](CC(=O)OC)O[C@H]1CO2	6.7	.	.	.	-1.0	.	.
Nn1c(SCC(=O)Nc2nccs2)nnc1-c1cc(-c2ccc(Cl)cc2)n[nH]1	0.8	.	.	.	-1.9	.	.
N/C(=N\OC(=O)c1ccco1)c1ccccn1	-26.2	-61.1	3.7	-4.9	11.8*	7.9*	9.2*
CC(C)(C)C(=O)NC1CCCCN(Cc2ccc(Cl)cc2)C1=O (stereo not drawn)	20.2	.	.	.	-2.9	.	.
Cc1ccccc1C1=NC(C(F)(F)F)(C(F)(F)F)c2c(n(C)c(=O)n(C)c2=O)N1	-10.1	-7.1	1.4	3.0	-5.0	.	.
CCC[C@H]1[C@@H](NC(=O)C2CCCCC2)CC[C@@]23CCCN2C(=O)CCC[C@@H]13	-24.2	.	.	.	.	.	.
c1ccc(C2=Nc3ccccc3NC(c3ccccc3)C2)cc1 (stereo not drawn)	-28.6	-113.6	6.4	-3.8	9.7*	2.6	7.0*
CCCCC(=O)Nc1cc(C(=O)NCCc2ccccc2)ccc1Cl	-27.7	-37.9	0.3	-8.5	8.2*	7.0	8.8*
COC(=O)C(C)N1C(=O)S/C(=C\c2ccc(-c3ccc(C(=O)O)cc3C)o2)C1=O (stereo not drawn)	-20.8	-106.8	-0.5	-4.4	11.0*	9.8*	10.3*
C/C(=N/NC(=O)c1ccco1)c1cccnc1	-31.3	-24.8	1.6	-7.6	8.3*	-0.8	3.6
COc1ccc(-n2nc3c(N4CCC(C(=O)NCc5cccc(C)c5)CC4)nnc(C)c3c2C)cc1	-13.7	-0.5	-70.0	-7.8	14.1*	16.9*	0.8
O=C(CSc1nnc(-c2ccncc2)n1CC1CCCO1)Nc1cccc(O)c1 (stereo not drawn)	6.3	5.1	1.9	-2.9	8.3*	-0.9	-0.3
C[C@H](CO)N1C[C@H](C)[C@@H](CN(C)C(=O)Nc2ccccc2)OCc2cn(nn2)CCCC1=O	0.1	.	.	-2.7	5.1	.	.
Fc1ccc(-c2n[nH]c(=S)n2N=Cc2ccc(OCc3ccccc3)cc2)cc1	-12.3	.	.	.	0.0	.	.
